Measured values taken from ChEMBL document CHEMBL3808283, “Biological Characterization and in Vivo Assessment of the Activity of a New Synthetic Macrocyclic Antifungal Compound” (J Med Chem, 2016).
Converted amounts (≈) assume the structure as drawn. The source made the active and inactive calls. The rule behind the calls is not given here.

Assays:
Candida albicans [1] = assay: Antifungal activity against Candida albicans isolate DSY654 harboring CDR1/2 deletion mutant at 10 uM by serial dilution assay; assay type: functional, organism-based
In short: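 Spot dilution assay: C. albicans cells 10-fold serially diluted from 2 × 10^7 cells/mL, with 5 µL of each dilution spotted onto YEPD agar plates containing the drug.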

Candida albicans [2] = assay: Upregulation of CDR2 gene expression in Candida albicans SC5314 at 3 uM after 15 to 45 mins by qRT-PCR method; assay type: functional, organism-based
In short: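 Log-phase C. albicans treated at 3 µM. RNA extracted with glass-bead disruption, then DNase-treated (10 µg per preparation). Target gene CT values were normalized to an endogenous reference. Fold change calculated as mean normalized expression of samples relative to a selected control.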

Pichia kudriavzevii [3] = assay: Antifungal activity against Candida krusei 193T measured at 72 hrs by broth dilution assay; assay type: functional
In short: (§1)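 EUCAST broth microdilution, including the update for non-fermenting yeasts (Cryptococcus, Geotrichum), on clinical and reference yeast isolates. Incubated at 37 °C and read at 24, 48 and 72 h. MIC taken as the lowest concentration with no visible growth. For Cryptococcus and Geotrichum, MICs were read only once growth was visible in the control row.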

Candida albicans [4] = assay: Upregulation of orf19.4531 gene expression in Candida albicans SC5314 at 3 uM after 45 mins by microarray method relative to control; assay type: functional
In short: (§2)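 Log-phase cultures in liquid YEPD were exposed to 3 µM compound (final) for 15 or 45 min, with untreated controls sampled at the same times, in three biological replicates. Total RNA was extracted by glass-bead/phenol-chloroform disruption and integrity-checked. One-color Cy3-labelled cRNA (600 ng) was hybridized for 17 h at 65 °C to 8 × 15K arrays, and fold change was taken versus control.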

Candida albicans [5] = assay: Antifungal activity against Candida albicans 4T measured at 24 hrs by broth dilution assay; assay type: functional; in short: as §1
Magnusiomyces capitatus = assay: Antifungal activity against Geotrichum capitatum measured at 48 hrs by broth dilution assay; assay type: functional; in short: as §1
Candida albicans [6] = assay: Upregulation of orf19.1887 gene expression in Candida albicans SC5314 at 3 uM after 45 mins by microarray method relative to control; assay type: functional; in short: as §2
Candida tropicalis [7] = assay: Antifungal activity against Candida tropicalis 86E measured at 48 hrs by broth dilution assay; assay type: functional; in short: as §1
Candida albicans [8] = assay: Antifungal activity against Candida albicans 15T measured at 72 hrs by broth dilution assay; assay type: functional; in short: as §1
Candida albicans [9] = assay: Upregulation of RTA2 gene expression in Candida albicans SC5314 at 3 uM after 15 mins by microarray method relative to control; assay type: functional
In short: (§3)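 Log-phase C. albicans SC5314 in liquid YEPD exposed to 3 µM final for 15 or 45 min; untreated controls taken at the same time points. Three biological replicates. RNA extracted by glass-bead/phenol-chloroform method and integrity checked. One-color Cy3-labeled cRNA (600 ng) hybridized 17 h at 65 °C to 8 × 15K arrays. Expression expressed as fold change versus control.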

Pichia kudriavzevii [10] = assay: Antifungal activity against Candida krusei 193T measured at 48 hrs by broth dilution assay; assay type: functional; in short: as §1
Candida albicans [11] = assay: Antifungal activity against Candida albicans 4T measured at 72 hrs by broth dilution assay; assay type: functional; in short: as §1
Candida albicans [12] = assay: Upregulation of CRZ2 gene expression in Candida albicans SC5314 at 3 uM after 15 mins by microarray method relative to control; assay type: functional; in short: as §3
Candida parapsilosis [13] = assay: Ratio of MIC at 24 hrs to MIC at 48 hrs for Candida parapsilosis ATCC 34136; assay type: functional
In short: (§4)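 MICs by EUCAST broth microdilution, with the update for non-fermenting yeasts, incubated at 37 °C. Read at 24, 48 and 72 h as the lowest concentration preventing visible growth.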

Candida albicans [14] = assay: Upregulation of CDR1 gene expression in Candida albicans SC5314 at 3 uM after 45 mins by microarray method relative to control; assay type: functional; in short: as §3
Pichia kudriavzevii [15] = assay: Ratio of MIC at 24 hrs to MIC at 48 hrs for Candida krusei ATCC 14243; assay type: functional; in short: as §4
Candida albicans [16] = assay: Upregulation of FCR1 gene expression in Candida albicans SC5314 at 3 uM after 45 mins by microarray method relative to control; assay type: functional; in short: as §3
Candida albicans [17] = assay: Fungicidal activity against Candida albicans ATCC 60193 at 5 uM up to 24 hrs by time kill assay relative to control; assay type: functional
In short: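 EUCAST broth microdilution at 37 °C. From wells at MIC, 2×, 4× and 8× MIC, 10 µL aliquots were taken, serially 10-fold diluted in saline and plated on Sabouraud dextrose agar. Plates were incubated at 37 °C for 24/48 h, and 48 h for Cryptococcus and Geotrichum. Done in duplicate, detection limit 10 CFU/mL. A drop of at least 3 Log10 CFU/mL from the initial inoculum in 24 h counts as fungicidal; a smaller drop counts as fungistatic.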

[18] = Chemical stability in RPMI-1640 buffer at 2 mM up to 72 hrs at 30 degC by LC-UV-MS analysis; conditions: 2000 µM
Candida albicans [19] = assay: Antifungal activity against Candida albicans ATCC 60193 measured at 48 hrs by broth dilution assay; assay type: functional; conditions: ATCC 60193, 48 h; in short: as §1
[20] = Antifungal activity against Geotrichum silvicola measured at 48 hrs by broth dilution assay; assay type: functional; in short: as §1
Candida albicans [21] = assay: Upregulation of PDR16 gene expression in Candida albicans SC5314 at 3 uM after 15 mins by microarray method relative to control; assay type: functional; in short: as §3
Pichia kudriavzevii [22] = assay: Antifungal activity against Candida krusei ATCC 14243 measured at 48 hrs by broth dilution assay; assay type: functional; conditions: ATCC 14243, 48 h; in short: as §1
Candida albicans [23] = assay: Upregulation of orf19.3378 gene expression in Candida albicans SC5314 at 3 uM after 15 mins by microarray method relative to control; assay type: functional; in short: as §2
Candida albicans [24] = assay: Upregulation of orf19.1887 gene expression in Candida albicans SC5314 at 3 uM after 15 mins by microarray method relative to control; assay type: functional; in short: as §2
Candida tropicalis [25] = assay: Antifungal activity against Candida tropicalis 86E measured at 24 hrs by broth dilution assay; assay type: functional; in short: as §1
Candida albicans [26] = assay: Antifungal activity against Candida albicans ATCC 60193 up to 96 hrs by broth dilution assay; assay type: functional
Candida albicans [27] = assay: Antifungal activity against Candida albicans 53T measured at 24 hrs by broth dilution assay; assay type: functional; in short: as §1
[28] = Antifungal activity against Geotrichum silvicola up to 96 hrs by broth dilution assay; assay type: functional
[29] = Antifungal activity against Geotrichum silvicola measured at 72 hrs by broth dilution assay; assay type: functional; in short: as §1
Cryptococcus neoformans = assay: Antifungal activity against Cryptococcus neoformans up to 96 hrs by broth dilution assay; assay type: functional, organism-based
Candida albicans [30] = assay: Upregulation of CDR2 gene expression in Candida albicans SC5314 at 3 uM after 15 mins by microarray method relative to control; assay type: functional; in short: as §3
Candida parapsilosis [31] = assay: Antifungal activity against Candida parapsilosis 81E measured at 24 hrs by broth dilution assay; assay type: functional; conditions: Lodderomyces parapsilosis; in short: as §1

C/C=C/CNC(=N)NCCCCCCCCN1CCCCCCCCNC(=N)NC1=O
Activity (Candida albicans [1]): inactive
Activity (Candida albicans [2]): Active
MIC (Pichia kudriavzevii [3]): 80 µM (≈ 34.9 µg/mL)
fold change (FC) (Candida albicans [4]): 21.54
MIC (Candida albicans [5]): 5 µM (≈ 2.18 µg/mL)
MIC (Magnusiomyces capitatus): 10 µM (≈ 4.36 µg/mL)
fold change (FC) (Candida albicans [6]): 3.44
MIC (Candida tropicalis [7]): 5 µM (≈ 2.18 µg/mL)
MIC (Candida albicans [8]): 5 µM (≈ 2.18 µg/mL)
fold change (FC) (Candida albicans [9]): 3.07
MIC (Pichia kudriavzevii [10]): 80 µM (≈ 34.9 µg/mL)
MIC (Candida albicans [11]): 5 µM (≈ 2.18 µg/mL)
fold change (FC) (Candida albicans [12]): 2.28
Ratio (Candida parapsilosis [13]): 8
fold change (FC) (Candida albicans [14]): 3.75
Ratio (Pichia kudriavzevii [15]): 8
fold change (FC) (Candida albicans [16]): 5.88
Activity (Candida albicans [17]): 99.9%
Stability [18]: Stable
MIC (Candida albicans [19]): 5 µM (≈ 2.18 µg/mL)
MIC [20]: 10 µM (≈ 4.36 µg/mL)
fold change (FC) (Candida albicans [21]): 4.43
MIC (Pichia kudriavzevii [22]): 80 µM (≈ 34.9 µg/mL)
fold change (FC) (Candida albicans [23]): 5.32
fold change (FC) (Candida albicans [24]): 2.19
MIC (Candida tropicalis [25]): 2.5 µM (≈ 1.09 µg/mL)
Activity (Candida albicans [26]): Active
MIC (Candida albicans [27]): 5 µM (≈ 2.18 µg/mL)
Activity [28]: Active
MIC [29]: 10 µM (≈ 4.36 µg/mL)
Activity (Cryptococcus neoformans): Active
fold change (FC) (Candida albicans [30]): 71.84
MIC (Candida parapsilosis [31]): 20 µM (≈ 8.71 µg/mL)
